A short description of data set [1]: Tmax in C57BL/6 mouse at 100 mg/kg, po measured upto 24 hrs by LC-MS/MS analysis. As to conditions: in vivo.
The subject of another data set is Danio rerio. Description: In vivo agonist activity at human GFP-tagged PPARalpha in transgenic zebrafish assessed as increase in GFP expression in brain at 0.5 uM measured after 14 hrs by microscopy.
The nature of data set [2]: Apparent oral clearance in C57BL/6 mouse at 100 mg/kg, po measured upto 24 hrs by LC-MS/MS analysis. It counts as ADME, organism-based. The conditions noted are these: in vivo. Put shortly:
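Single oral dose given in peanut butter pellets to WT male C57Bl/6 mice acclimated 7 days to drug-free pellets; n = 4 per time point. Saphenous blood at 0.25–2 h, terminal collection at 4–38 h. Plasma extracted with methanol containing internal standard, LC-MS/MS with negative-ion ESI MRM. Parameters reported as mean ± SEM; Frel is oral vs IP.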

A short description of data set [3]: Apparent oral clearance in C57BL/6 mouse at 40 mg/kg, ip […] by LC-MS/MS analysis. The conditions noted are these: in vivo. The class given is ADME, organism-based.

For one molecule, Tmax, Activity and CL/F results are on record in ChEMBL document CHEMBL5154715, “Phenolic Lipids Derived from Cashew Nut Shell Liquid to Treat Metabolic Diseases” (J Med Chem, 2022).

Calls of active or inactive are those of the source. The calls are words filed in the database; no cut-off is given here.

The term Tmax denotes the time at which the peak concentration occurs. As usually defined, the CL/F is the apparent clearance, not corrected for the fraction that reaches the circulation. Take `CCCCCCCCCCCCCCCc1cccc(OC(C)(C)C(=O)O)c1`: in data set [1], the Tmax was determined as 4 h. Besides, the result in the data set on Danio rerio was Active. The CL/F in data set [2] amounted to 2.3 mL/min/kg; in data set [3], 0.89 mL/min/kg.
